Among the data in ChEMBL document CHEMBL4819012, “Discovery of novel 2-aryl-3-sulfonamido-pyridines (HoAns) as microtubule polymerization inhibitors with potent antitumor activities” (Eur J Med Chem, 2021) are viability, IC50 and inhibition values, retold here.

Molecules are shown by their SMILES. The source made the active and inactive calls. The rule behind the calls is not given here.

The test system of test [1] is MCF7. As to the kind of experiment: Antiproliferative activity against human MCF7 cells assessed as cell viability at 10 uM measured after 72 hrs by MTS method. In kind it is functional. The following applies: read-out: Activity. In short, it runs like this: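 Single-concentration screen at 10 µM for 72 h. Log-phase cells plated at 5×10^3–6×10^3 per well for 24 h before dosing, five replicate wells. Viability measured by MTS: 10% MTS in fresh medium, 30 min or more at 37 °C in dark, absorbance 490 nm.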
(Tetrazolium assays rely on reduction of a dye to a coloured formazan, in cell work by metabolically active cells.)

Test [2] in a line: Antiproliferative activity against human HCCLM3 cells assessed as cell viability measured after 72 hrs by MTS method. Conditions: HCCLM3, 72 h. The class given is functional, cell-based. In short, it runs like this:
(§1)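 Log-phase cells plated at 5×10^3–6×10^3 per well for 24 h, then given graded compound concentrations in fresh medium for 72 h, five replicate wells. Medium replaced with medium containing 10% MTS, 30 min or more at 37 °C in dark; OD 490 nm read. IC50 by nonlinear regression; mean ± SD of at least three experiments.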

The test system of test [3] is RKO. As to the kind of experiment: Antiproliferative activity against human RKO cells assessed as cell viability measured after 72 hrs by MTS method. In kind it is functional, cell-based. Summed up:
as §1

Test [4] deals with PANC-1. Nature of the test: Antiproliferative activity against human PANC-1 cells assessed as cell viability measured after 72 hrs by MTS method. The class given is functional, cell-based. Conditions: PANC-1, 72 h. In short, it runs like this:
as §1

Test [5] deals with PLC-PRF-5. As to the kind of experiment: Antiproliferative activity against human PLC-PRF-5 cells assessed as cell viability measured after 72 hrs by MTS method. The class given is functional, cell-based. Conditions: PLC-PRF-5, 72 h. Summed up: as §1
In test [6] the test system is BT-474. Nature of the test: Antiproliferative activity against human BT-474 cells assessed as cell viability measured after 72 hrs by MTS method. The class given is functional, cell-based. The following applies: BT-474, 72 h. In short, it runs like this: as §1
Test [7] relates to SK-BR-3. Nature of the test: Antiproliferative activity against human SK-BR-3 cells assessed as cell viability measured after 72 hrs by MTS method. In kind it is functional, cell-based. Conditions: SK-BR-3, 72 h. Summed up: as §1
In test [8] the test system is SW-620. Nature of the test: Antiproliferative activity against human SW-620 cells assessed as cell viability measured after 72 hrs by MTS method. The class given is functional, cell-based. The following applies: SW-620, 72 h. In short, it runs like this:
as §1

In test [9] the test system is SW480. Nature of the test: Antiproliferative activity against human SW480 cells assessed as cell viability measured after 72 hrs by MTS method. The following applies: SW480, 72 h. The class given is functional, cell-based. Summed up: as §1
In test [10] the test system is A549. Nature of the test: Antiproliferative activity against human A549 cells assessed as cell viability measured after 72 hrs by MTS method. In kind it is functional, cell-based. The following applies: A549, 72 h. Summed up:
as §1

The test system of test [11] is NCI-H460. Nature of the test: Antiproliferative activity against human NCI-H460 cells assessed as cell viability measured after 72 hrs by MTS method. In kind it is functional, cell-based. Conditions: NCI-H460, 72 h. In short, it runs like this:
as §1

For test [12], the species on record is Sus scrofa. Nature of the test: Inhibition of pig tubulin polymerization at 10 uM measured every minute for 60 mins by microplate reader method. Summed up:
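Kit assay with porcine tubulin (>97% pure) at 4 mg/mL in PIPES 80 mM, MgCl2 2 mM, EGTA 0.5 mM, pH 6.9, with GTP. Compound at 10 μM final (from 100 μM working solution) preincubated 5 min at 37 °C in a prewarmed plate before cold tubulin mix is added. A340 read every minute for 60 min at 37 °C.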

Test [13] deals with T1, Tubulin (Homo sapiens) (UniProt P68371+Q9H4B7+P0DPH7+P68366+Q13509+Q71U36+P04350+Q3ZCM7+P07437+P68363+Q9BQE3+Q6PEY2+Q13885+Q9BVA1+Q9BUF5). Nature of the test: Inhibition of tubulin polymerization in human RKO cells assessed as fragmentation of microtubule at 1 uM measured 24 hrs by DAPI staining based immunoflourescence assay. The class given is cell-based. In short, it runs like this: (§2)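 RKO cells on coverslips (2.5×10^5 per well) incubated overnight, then treated for 24 h at 0.5 or 1 μM, DMSO, or 1 μM comparators. Fixed in cold methanol 10 min, permeabilized with 0.25% Triton X-100, blocked in 1% BSA at 4 °C overnight. Stained with anti-β-tubulin (1:100, 2 h RT) and Alexa Fluor 594 secondary (1:500, 1 h), nuclei with DAPI; imaged by fluorescence microscopy.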

The target of test [14] is T1, Tubulin (Homo sapiens). As to the kind of experiment: Inhibition of tubulin polymerization in human RKO cells assessed as morphology changed to fusiform at 1 uM measured 24 hrs by DAPI staining based immunoflourescence assay. Conditions: in the assay text read “changed to round from fusiform” for “changed to fusiform”. In kind it is cell-based. In short, it runs like this: as §2

In general, IC50 refers to the midpoint of a concentration-inhibition curve.

Regarding `COc1ccc(S(=O)(=O)Nc2cccnc2-c2ccnnc2)cc1`, the viability at 10 µM in test [1] was above 70%.

With `COc1ccc(S(=O)(=O)Nc2cccnc2-c2ccc3c(c2)OCO3)cc1`, the viability at 10 µM in test [1] was above 70%.

Consider `N#Cc1ccc(-c2ncccc2NS(=O)(=O)c2ccc(Br)cc2)cc1F`, for which the viability at 10 µM in test [1] was above 70%. Moreover, the IC50 in test [2], in test [3] and in test [4] was above 10 µM throughout.

For `C=CCc1ccc(O)c(-c2ccc(O)c(CC=C)c2)c1` [HONOKIOL], the viability at 10 µM in [1] was above 70%.

With `N#Cc1ccc(-c2ncccc2NS(=O)(=O)c2ccc(OC(F)(F)F)cc2)cc1F`, the IC50 in test [2], in [3] and in test [4] was above 10 µM throughout.

`COc1ccc(S(=O)(=O)N(c2cccnc2-c2ccc3c(c2)OCO3)S(=O)(=O)c2ccc(OC)cc2)cc1`: in test [1], the viability at 10 µM is above 70%.

In the case of `N#Cc1ccc(-c2ncccc2NS(=O)(=O)c2ccc3ccccc3c2)cc1F`, the figures for the IC50 in test [2], in test [3] and in test [4] were 8.87 µM, 2.92 µM and 10 µM, respectively.

`COc1ccc(S(=O)(=O)N(c2cccnc2-c2ccc(OC)cc2OC)S(=O)(=O)c2ccc(OC)cc2)cc1`: the viability at 10 µM in test [1] was above 70%.

Turning to `COc1ccc(S(=O)(=O)Nc2cccnc2-c2ccc(OCc3ccccc3)cc2)cc1`, in test [1], the viability at 10 µM is above 70%.

`COc1ccc(S(=O)(=O)Nc2cccnc2-c2ccc(C#N)cc2)cc1`: the IC50 in [5] was 0.816 µM; in test [2], 0.747 µM; in [6], 1.34 µM; in test [7] it was 0.746 µM; in test [3], 0.259 µM; in test [8], 0.607 µM. In addition, the IC50 in [9] was found to be 0.204 µM; in [10], 2.46 µM; in test [11], 1.5 µM; in [4], 1.09 µM.

In the case of `COc1ccc(S(=O)(=O)Nc2cccnc2-c2ccccc2OC)cc1`, the viability at 10 µM in test [1] is above 70%.

Turning to `COc1ccc(S(=O)(=O)Nc2cccnc2-c2cccc3c2oc2ccccc23)cc1`, the viability at 10 µM in test [1] was above 70%.

On to `COc1ccc(S(=O)(=O)N(c2cccnc2-c2cccc(OC)c2OC)S(=O)(=O)c2ccc(OC)cc2)cc1`, for which, in test [1], the viability at 10 µM is above 70%.

`N#Cc1ccc(-c2ncccc2NS(=O)(=O)c2ccccc2)cc1F`: the IC50 in [2], in [3] and in [4] was above 10 µM each time.

Regarding `COc1ccc(S(=O)(=O)Nc2cccnc2-c2cccc(C#N)c2)cc1`, the viability at 10 µM in test [1] was above 70%.

For `COc1ccc(S(=O)(=O)Nc2cccnc2-c2ccc(C#N)c(F)c2)cc1OC`, the IC50 in test [2], in test [3] and in [4] was above 10 µM throughout.

In the case of `COc1ccc(S(=O)(=O)Nc2cccnc2-c2cc(OC)ccc2OC)cc1`, in test [1], the viability at 10 µM is above 70%.

As for `COc1ccc(S(=O)(=O)Nc2cccnc2-c2cc(OC)c(OC)c(OC)c2)cc1`, the viability at 10 µM in test [1] was above 70%.

Regarding `COc1ccc(S(=O)(=O)N(c2cccnc2-c2cc(OC)ccc2OC)S(=O)(=O)c2ccc(OC)cc2)cc1`, the viability at 10 µM in test [1] is above 70%.

In the case of `COc1ccc(S(=O)(=O)Nc2cccnc2-c2ccccc2)cc1`, the IC50 in test [5] was above 10 µM; in test [2] it was above 10 µM; in [6], above 10 µM; in [7], above 10 µM; in test [3] it was 4.32 µM; in test [8], 7.89 µM. Moreover, the IC50 in [9], in [10], in test [11] and in test [4] was above 10 µM throughout.

In the case of `CC(=O)O[C@H]1C(=O)[C@@]2(C)[C@H]([C@H](OC(=O)c3ccccc3)[C@]3(O)C[C@H](OC(=O)[C@H](O)[C@@H](NC(=O)c4ccccc4)c4ccccc4)C(C)=C1C3(C)C)[C@]1(OC(C)=O)CO[C@@H]1C[C@@H]2O`, the inhibition entry in test [12], in test [13] and in test [14] was “inactive” each time.

For the molecule `COc1ccc(S(=O)(=O)Nc2cccnc2-c2ccc(N)cc2)cc1`, the viability at 10 µM in test [1] is above 70%.

Take `COc1ccc(S(=O)(=O)Nc2cccnc2-c2ccncc2)cc1`: the viability at 10 µM in [1] was above 70%.

As for `COc1ccc(S(=O)(=O)Nc2cccnc2-c2cccc(OC)c2)cc1`, the viability at 10 µM in [1] is above 70%.

As for `COc1ccc(S(=O)(=O)Nc2cccnc2-c2ccccc2O)cc1`, the viability at 10 µM in test [1] is above 70%.

For `COc1ccc(S(=O)(=O)Nc2cccnc2-c2cccc(N)c2)cc1`, the viability at 10 µM in test [1] was above 70%.

In the case of `COc1ccc(S(=O)(=O)Nc2cccnc2-c2ccc(O)cc2)cc1`, the viability at 10 µM in test [1] is above 70%.

Regarding `N#Cc1ccc(-c2ncccc2NS(=O)(=O)c2ccc(C(F)(F)F)cc2)cc1F`, the IC50 in test [2], in test [3] and in [4] was above 10 µM throughout.

Regarding `N#Cc1ccc(-c2ncccc2NS(=O)(=O)c2ccc(Cl)cc2)cc1F`, the viability at 10 µM in [1] was above 70%. Further, the IC50 in test [2], in [3] and in test [4] was above 10 µM throughout.

Turning to `COc1ccc(S(=O)(=O)Nc2cccnc2-c2c(OC)cccc2OC)cc1`, in [1], the viability at 10 µM is above 70%.

Take `COc1ccc(S(=O)(=O)Nc2cccnc2-c2cccnc2)cc1`: the viability at 10 µM in [1] was above 70%.

For the molecule `COc1ccc(S(=O)(=O)Nc2cccnc2-c2ccc(OC)cc2OC)cc1`, in test [1], the viability at 10 µM was above 70%.

In the case of `COc1ccc(-c2ncccc2NS(=O)(=O)c2ccc(OC)cc2)cc1`, in [1], the viability at 10 µM was above 70%.

In the case of `Cc1ccc(S(=O)(=O)Nc2cccnc2-c2ccc(C#N)c(F)c2)cc1`, the viability at 10 µM in test [1] is above 70%. For the same molecule, the IC50 in [2] was above 10 µM; in test [3], 9.21 µM; in test [4] it was above 10 µM.

`COc1ccc(S(=O)(=O)Nc2cccnc2-c2ccc(C(F)(F)F)cc2)cc1`: the IC50 in test [5] is above 10 µM; in test [2], above 10 µM; in [6], above 10 µM; in [7] it was above 10 µM; in test [3], 4.05 µM; in test [8], 6.82 µM. Moreover, the IC50 in test [9] is 9.21 µM; in [10] it was above 10 µM; in test [11], above 10 µM; in [4] it was above 10 µM.

Consider `COc1ccc(S(=O)(=O)Nc2cccnc2-c2cccc([N+](=O)[O-])c2)cc1`, for which, in [1], the viability at 10 µM was above 70%.

As for `COc1ccc(S(=O)(=O)Nc2cccnc2-c2ccc([N+](=O)[O-])cc2)cc1`, the IC50 in test [5] was 5.3 µM; in [2] it was 7.6 µM; in test [6], above 10 µM; in test [7], 6.31 µM; in test [3], 1.4 µM; in test [8], 3.62 µM. The IC50 in [9] was 3.85 µM; in [10], above 10 µM; in test [11] it was above 10 µM; in [4] it was 7.19 µM.

Turning to `COc1ccc(S(=O)(=O)Nc2cccnc2-c2cc(OC)cc(OC)c2)cc1`, the viability at 10 µM in test [1] was above 70%.

On to `COc1ccc(S(=O)(=O)Nc2cccnc2-c2cccc(O)c2)cc1`, for which the viability at 10 µM in test [1] is above 70%.

`COc1ccc(S(=O)(=O)Nc2cccnc2-c2cccc(OC)c2OC)cc1`: the viability at 10 µM in [1] is above 70%.

Consider `COc1ccc(S(=O)(=O)Nc2cccnc2-c2ccc(OC)c(OC)c2)cc1`, for which the viability at 10 µM in [1] is above 70%.
